Data reported in ChEMBL document CHEMBL1142057, “Inhibition of the G2 DNA damage checkpoint by oliveroline isolated from Duguetia odorata” (J Nat Prod, 2007).
Activity calls are given as the source filed them. The rule behind the calls is not given here.

Assays:
[1] = test system: MCF7; experiment: Inhibition of 6.5 Gy [60Co]-induced G2 DNA damage check point in MCF7 mp53 cells at >10 uM; assay type: functional, cell-based; details: Homo sapiens
How it was run: (§1)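 MCF-7 mp53 cells seeded at 2 × 10^5 cells/dish, cultured 24 h, then given 6.5 Gy (60Co, 1.2 Gy/min). Sixteen hours later (90% in G2), compound added with 100 ng/mL nocodazole for 8 h. Cells fixed in 70% EtOH, stained with mitosis-specific antibody GF-7 and propidium iodide. 20 000 events per sample read by flow cytometry as % cells escaping G2 arrest. DMSO carrier control.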

[2] = test system: MCF7; experiment: Inhibition of cell proliferation in MCF7 mp53 cells in absence of 6.5 Gy [60Co]-induced DNA damage; assay type: functional, cell-based; details: Homo sapiens
How it was run: (§2)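 MCF-7 mp53 cells seeded at 1000 cells/well and grown overnight. Compound applied over a concentration range for 24 h (DMSO ≤1% final), then irradiated with 0 or 6.5 Gy. Compound removed 24 h later and cells grown in fresh medium until untreated cells neared confluence (typically 4-6 days). Proliferation read by MTT, 2 h at 37 °C, SDS/DMF solubilisation, absorbance 570 nm. IC50 reported.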

[3] = test system: MCF7; experiment: Inhibition of cell proliferation in MCF7 mp53 cells in presence of 6.5 Gy [60Co]-induced DNA damage; assay type: functional, cell-based; details: Homo sapiens; how it was run: as §2
[4] = test system: MCF7; experiment: Inhibition of 6.5 Gy [60Co]-induced G2 DNA damage check point in MCF7 mp53 cells; assay type: functional, cell-based; details: Homo sapiens; how it was run: as §1
[5] = test system: MCF7; experiment: Inhibition of 6.5 Gy [60Co]-induced G2 DNA damage check point in MCF7 mp53 cells at 10 uM; assay type: functional, Homo sapiens; design: scale not given: the % may be the effect or the level left; how it was run: as §1
[6] = target: T1, Serine/threonine-protein kinase Chk1 (Homo sapiens) (UniProt O14757); experiment: Inhibition of Chk1
T1 sequence (whole entry): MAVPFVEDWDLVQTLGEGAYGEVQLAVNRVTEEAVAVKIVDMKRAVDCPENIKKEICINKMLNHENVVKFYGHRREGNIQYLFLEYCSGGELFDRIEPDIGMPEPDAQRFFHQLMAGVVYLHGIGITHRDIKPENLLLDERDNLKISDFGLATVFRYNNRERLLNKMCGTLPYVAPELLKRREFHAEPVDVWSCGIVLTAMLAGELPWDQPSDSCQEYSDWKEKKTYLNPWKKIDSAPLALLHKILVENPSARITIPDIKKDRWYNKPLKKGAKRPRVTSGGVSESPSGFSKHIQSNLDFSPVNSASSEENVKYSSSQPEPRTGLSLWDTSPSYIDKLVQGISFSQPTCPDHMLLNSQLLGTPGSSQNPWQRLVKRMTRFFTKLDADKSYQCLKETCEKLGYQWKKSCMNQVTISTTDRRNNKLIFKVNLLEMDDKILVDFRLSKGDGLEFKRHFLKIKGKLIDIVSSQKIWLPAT

[7] = test system: MCF7; experiment: Inhibition of 6.5 Gy [60Co]-induced G2 DNA damage check point in MCF7 mp53 cells at 50 uM; assay type: functional, Homo sapiens; design: scale not given: the % may be the effect or the level left; how it was run: as §1

SMILES	Activity [1]	IC50 [2] [µM]	IC50 [3] [µM]	Activity [4]	Activity [5] [%]	Activity [6]	Activity [7] [%]
COc1cc2c(cc1O)CC[n+]1cc3cc(OC)c(OC)cc3cc1-2 [DEHYDRODISCRETINE]	inactive	25	7	inactive			
O=C1NC(=O)c2c1c1c3ccccc3[nH]c1n1cncc21 [ISOGRANULATIMIDE]					35		
CN1CCc2cc3c(c4c2[C@H]1[C@@H](O)c1ccccc1-4)OCO3 [OLIVEROLINE]	Active	45	20	Dose-dependent effect		inactive	35
COc1cc2c(cc1OC)-c1cc3cc(OC)c(OC)cc3c[n+]1CC2 [PSEUDOPALMATINE]	inactive	250	80	inactive			
